# pEC50, pKi: −log10 of the molar value.
# Columns and labels:
# Cannabinoid receptor 2 [1] = target: T1, Cannabinoid receptor 2 (Homo sapiens, UniProt P34972); experiment: Displacement of [3H]-CP-55940 from human CB2 receptor expressed in CHO cell membranes at 10 uM after 1 hr by beta-counting analysis
# Outline: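 Competition binding to hCB2-CHO membranes (40 μg) with [3H]-CP-55,940 1 nM in Tris-HCl/MgCl2/EDTA/0.5% BSA buffer, pH 7.4, 1 h at 30°C. Final DMSO was below 0.1%. Filtration on GF/B, then β-count; HU-210 10 µM defined nonspecific binding. Compounds were first screened at 10 μM.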
# Cannabinoid receptor 2 [2] = target: T1, Cannabinoid receptor 2; experiment: Displacement of [3H]-CP-55940 from human CB2 receptor expressed in CHO cell membranes after 1 hr by beta-counting analysis
# Homo sapiens = species on record: Homo sapiens; experiment: Selectivity index, ratio of Ki for human CB1 receptor expressed in CHO cell membranes to Ki for human CB2 receptor expressed in CHO cell membranes; assay type: cell-based
# Cannabinoid receptor 1 [3] = target: T2, Cannabinoid receptor 1 (Homo sapiens, UniProt P21554); experiment: Displacement of [3H]-CP-55940 from human CB1 receptor expressed in CHO cell membranes after 1 hr by beta-counting analysis
# Mus musculus [4] = experiment: Anti-inflammatory activity in C57BL6 mouse model of DSS-induced acute colitis assessed reduction in MPO activity at 10 mg/kg, ip measured on day 9 relative to control; assay type: functional; conditions: 216 h
# Outline: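 DSS-colitis C57BL6 mice were dosed ip at 10 mg/kg daily in hydroxypropyl-β-cyclodextrin, against vehicle controls. Colon was homogenised in phosphate buffer pH 6.0 with 0.5% hexadecyltrimethyl ammonium, then sonicated and freeze-thawed. Supernatant was reacted with o-dianisidine 1 mg/ml and H2O2 0.0005%, and OD read at 450 nm. Results were normalised to Bradford protein; n = 10.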
# Mus musculus [5] = experiment: Anti-inflammatory activity in C57BL6 mouse model of DSS-induced acute colitis assessed colon weight/size ratio at 10 mg/kg, ip measured on day 9 (reference value: 0.050 +/- 0.0014); assay type: functional
# [6] = Aqueous solubility of compound in stimulated gastric fluid after 24 hrs by shake-flask method; assay type: physicochemical; conditions: simulated gastric fluid
# Outline: (§1)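 Solubility was measured by shake-flask for 24 h at room temperature in PBS pH 7.4, simulated gastric fluid or simulated intestinal fluid.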
# [7] = Half life in human liver microsomes at 0.1 mg/ml after 60 mins; assay type: ADME, Microsome
# Outline: (§2)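 Incubation with human liver microsomes at 0.1 mg/mL, 37°C, sampled at 0 and 60 min. Outputs were % remaining at 60 min, half-life and intrinsic clearance in μL/min/mg.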
# Cannabinoid receptor 2 [8] = target: T1, Cannabinoid receptor 2; experiment: Agonist activity at human CB2 receptor expressed in CHO cell membranes assessed as [35S]GTPgammaS binding after 1 hr by beta-counting analysis; assay type: functional
# [9] = Intrinsic clearance in human liver microsomes at 0.1 mg/ml after 60 mins; assay type: ADME, Microsome; conditions: read-out: CLH; outline: as §2
# [10] = Efflux ratio of permeability in human Caco2 after 60 mins; assay type: ADME, cell-based; conditions: Caco-2
# Outline: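 Run by a contract lab. Compound incubated with the Caco-2 cell line at 37 °C, pH 6.5/7.4, sampled at 0 and 60 min. Apparent permeability measured A-B and B-A, and the efflux ratio taken as (B-A)/(A-B).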
# [11] = Permeability of the compound across basolateral side to apical side in human Caco2 after 60 mins; assay type: ADME, cell-based; conditions: Caco-2, read-out: permeability
# Outline: (§3)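 Caco-2 monolayers were dosed apical-to-basolateral and basolateral-to-apical, pH 6.5/7.4, at 37°C. Samples were taken at 0 and 60 min, and permeability reported in 10^-6 cm/s.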
# [12] = Permeability of the compound across apical side to basolateral side in human Caco2 after 60 mins; assay type: ADME, cell-based; conditions: Caco-2, read-out: permeability; outline: as §3
# Mus musculus [13] = experiment: Anti-inflammatory activity in C57BL6 mouse model of DSS-induced acute colitis assessed Sod2 mRNA expression at 10 mg/kg, ip measured on day 9 (reference value: 2 +/- 0.4 a.u.); assay type: functional
# Outline: (§4)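 Colons came from DSS-colitis C57BL6 mice dosed ip at 10 mg/kg daily in hydroxypropyl-β-cyclodextrin, or given vehicle. Total RNA was extracted and reverse-transcribed. Sod2 and iNos mRNA were measured by SYBR Green RT-qPCR against the PolR2A reference gene. Mean ± SEM, n = 10, Mann-Whitney U test.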
# [14] = Stability in human liver microsomes assessed as compound remaining at 0.1 mg/ml after 60 mins; assay type: ADME, Microsome; conditions: read-out: Stability; outline: as §2
# [15] = Aqueous solubility of compound in stimulated intestinal fluid after 24 hrs by shake-flask method; assay type: physicochemical; conditions: simulated intestinal fluid; outline: as §1
# [16] = Protein binding in human plasma after 4 hrs by equilibrium dialysis method; assay type: ADME, cell-free; conditions: read-out: PPB (converted)
# Outline: (§5)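 Human plasma protein binding was measured by equilibrium dialysis, 4 h at 37°C. Both % bound and % recovery were reported.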
# [17] = Aqueous solubility of compound in pH 7.4 PBS after 24 hrs by shake-flask method; assay type: physicochemical; outline: as §1
# [18] = Protein binding in human plasma assessed as drug recovery after 4 hrs by equilibrium dialysis method; assay type: ADME, cell-free; conditions: read-out: Drug recovery; outline: as §5
# Mus musculus [19] = experiment: Anti-inflammatory activity in C57BL6 mouse model of DSS-induced acute colitis assessed iNos mRNA expression at 10 mg/kg, ip measured on day 9 (reference value: 1 +/- 0.2 a.u.); assay type: functional; outline: as §4
# Mus musculus [20] = experiment: Anti-inflammatory activity in C57BL6 mouse model of DSS-induced acute colitis assessed as body weight change at 10 mg/kg, ip measured on day 9 (reference value: 79.5 +/- 1.8%); assay type: functional
# Cannabinoid receptor 2 [21] = target: T1, Cannabinoid receptor 2; experiment: Agonist activity at human CB2 receptor expressed in CHO cell membranes assessed as [35S]GTPgammaS binding after 1 hr by beta-counting analysis relative to control; assay type: functional
# Outline: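 Membranes from hCB2-CHO cells, 40 μg protein, in 50 mM Tris-HCl, 3 mM MgCl2, 1 mM EDTA, 100 mM NaCl, 0.1% BSA, pH 7.4, with 20 μM GDP. [35S]-GTPγS was 0.05 nM final, 1 h at 30°C. Filtration on GF/B, then β-counting. Nonspecific binding was set with 100 μM Gpp(NH)p.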
# HT-29 = experiment: Cytotoxicity against human HT-29 cells at 10 uM after 72 hrs by MTS assay relative to control; assay type: cell-based; conditions: ht-29, 72 h
# Outline: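 HT29 cells were grown in DMEM-Glutamax with 10% FBS at 37°C and 5% CO2. They were seeded at 3000 cells/well in triplicate and allowed 24 h. Compounds were added at 10 μM with DMSO below 0.1%, for 72 h. Read-out was the MTS colorimetric test, given as % proliferation inhibition from ≥4 experiments in duplicate.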
# Cannabinoid receptor 1 [22] = target: T2, Cannabinoid receptor 1; experiment: Agonist activity at human CB1 receptor
# Cannabinoid receptor 2 [23] = target: T1, Cannabinoid receptor 2; experiment: Agonist activity at human CB2 receptor
# T1 sequence (P34972 whole entry): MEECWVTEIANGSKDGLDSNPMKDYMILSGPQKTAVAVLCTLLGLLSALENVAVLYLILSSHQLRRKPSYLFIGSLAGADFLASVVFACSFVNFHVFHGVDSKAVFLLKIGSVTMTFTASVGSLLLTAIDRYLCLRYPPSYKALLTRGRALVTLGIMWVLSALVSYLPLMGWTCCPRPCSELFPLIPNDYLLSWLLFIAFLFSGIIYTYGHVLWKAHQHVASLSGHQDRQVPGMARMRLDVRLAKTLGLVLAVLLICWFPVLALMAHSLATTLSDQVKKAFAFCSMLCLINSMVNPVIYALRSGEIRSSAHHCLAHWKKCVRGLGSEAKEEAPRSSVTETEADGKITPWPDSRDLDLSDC
# T2 sequence (P21554 whole entry): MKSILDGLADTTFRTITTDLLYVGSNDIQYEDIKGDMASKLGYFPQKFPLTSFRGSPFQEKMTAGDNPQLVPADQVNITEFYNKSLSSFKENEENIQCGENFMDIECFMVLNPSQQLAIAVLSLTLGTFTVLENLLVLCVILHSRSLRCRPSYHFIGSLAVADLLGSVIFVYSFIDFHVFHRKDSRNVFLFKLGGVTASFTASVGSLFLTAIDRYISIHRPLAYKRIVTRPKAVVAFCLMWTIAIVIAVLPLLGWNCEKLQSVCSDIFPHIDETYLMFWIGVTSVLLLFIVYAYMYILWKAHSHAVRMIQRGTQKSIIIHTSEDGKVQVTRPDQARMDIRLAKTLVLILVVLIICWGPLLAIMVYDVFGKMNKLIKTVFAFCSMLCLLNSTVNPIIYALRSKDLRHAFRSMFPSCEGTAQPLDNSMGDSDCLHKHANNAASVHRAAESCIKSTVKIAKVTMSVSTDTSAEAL
SMILES,inhibition (Cannabinoid receptor 2 [1]),pKi (Cannabinoid receptor 2 [2]),Ratio Ki (Homo sapiens),pKi (Cannabinoid receptor 1 [3]),other results
CC(Cn1c(=O)sc2cc(C(=O)C34CC5CC(CC(C5)C3)C4)ccc21)N(C)C (stereo not given),> 60%,6.30,,,
CCCCCn1c(=O)oc2cc(C(=O)C3C(C)(C)C3(C)C)ccc21,> 60%,< 6.00,,,
CCCCCn1c(=O)sc2cc(C(O)C34CC5CC(CC(C5)C3)C4)ccc21 (stereo not given),> 60%,6.57,> 4,< 6.00,
CCCCCn1c(=O)sc2cc(C(=O)C34CC5CC(CC(C5)C3)C4)ccc21,> 60%,7.87,46,6.20,inhibition in vivo at 10 mg/kg (Mus musculus [4]): 43%; Ratio (Mus musculus [5]): 0.044; solubility thermodynamic at 24 h [6]: 183 µM; half-life [7]: 48 min; pEC50 (Cannabinoid receptor 2 [8]): 7.38; microsomal CLint [9]: 146 µL/min/mg; efflux ratio at 1 h [10]: 0.7; Papp B→A at 1 h [11]: 1.3 ×10⁻⁶ cm/s; Papp A→B at 1 h [12]: 1.8 ×10⁻⁶ cm/s; Activity (Mus musculus [13]): 1.2 a.u.; remaining at 1 h [14]: 43%; solubility thermodynamic at 24 h [15]: 107 µM; fraction unbound at 4 h [16]: 0.11; solubility thermodynamic at 24 h [17]: 1 µM; recovery at 4 h [18]: 100%; Activity (Mus musculus [19]): 0.4 a.u.; Activity (Mus musculus [20]): 85.9%; Emax (Cannabinoid receptor 2 [21]): 157%; Activity (HT-29): 0%
CCCCCn1c(=O)sc2cc(C(=O)C3CCCCC3)ccc21,> 60%,7.31,> 20,< 6.00,pEC50 (Cannabinoid receptor 2 [8]): 7.38; Emax (Cannabinoid receptor 2 [21]): 178%; Activity (HT-29): 67%
CC(C)n1c(=O)sc2cc(C(=O)C34CC5CC(CC(C5)C3)C4)ccc21,> 60%,6.55,> 4,< 6.00,
CCCCCn1c(=O)sc2cc(C(OC)C34CC5CC(CC(C5)C3)C4)ccc21 (stereo not given),> 60%,6.46,> 3,< 6.00,
CCCCCn1c(=O)sc2ccc(C(=O)C34CC5CC(CC(C5)C3)C4)cc21,> 60%,6.28,,,
CCCCCn1c(=O)sc2cc(/C(=N\O)C34CC5CC(CC(C5)C3)C4)ccc21,> 60%,6.60,> 4,< 6.00,
CCCCCn1c(=O)sc2cc(CC34CC5CC(CC(C5)C3)C4)ccc21,> 60%,6.84,4,6.23,
CCCCCn1c(=O)oc2cc(C(=O)C3CCCCC3)ccc21,> 60%,< 6.00,,,
CC(C)(C)NC(=O)c1nn(-c2ccc(F)cc2F)c2c1[C@H]1CC[C@@H]2C1 [TEDALINAB],,,,,pKi (Cannabinoid receptor 1 [22]): 6.01; pKi (Cannabinoid receptor 2 [23]): 7.93
CCCCCn1c(=O)oc2cc(C(=O)C34CC5CC(CC(C5)C3)C4)ccc21,> 60%,< 6.00,,,
CCCCn1c(=O)sc2cc(C(=O)C34CC5CC(CC(C5)C3)C4)ccc21,> 60%,7.59,30,6.11,pEC50 (Cannabinoid receptor 2 [8]): 6.82; Emax (Cannabinoid receptor 2 [21]): 152%; Activity (HT-29): 0%
CCCCCn1c(=O)sc2cc(C(=O)c3ccccc3)ccc21,> 60%,< 6.00,,,
CCCCCn1c(=O)sc2cc(/C(=N\OC)C34CC5CC(CC(C5)C3)C4)ccc21,> 60%,6.36,,,
CCCCCn1c(=O)sc2ccc(C(=O)C3CCCCC3)cc21,> 60%,< 6.00,,,
CCCCCn1c(=O)sc2ccc(C(=O)C3C(C)(C)C3(C)C)cc21,> 60%,< 6.00,,,
Cc1c(C(=O)c2cccc3ccccc23)c2cccc3c2n1[C@H](CN1CCOCC1)CO3,,,,,Emax (Cannabinoid receptor 2 [21]): 181%
CCCCCn1c(=O)sc2cc(C(=O)C3CCCC3)ccc21,> 60%,6.68,> 5,< 6.00,
CCCC(C)(C)c1ccc2c(c1)OC(C)(C)[C@@H]1CC=C(C)C[C@@H]21,,8.10,> 125,< 6.00,
CCCCCCn1c(=O)sc2cc(C(=O)C34CC5CC(CC(C5)C3)C4)ccc21,> 60%,7.41,23,6.04,pEC50 (Cannabinoid receptor 2 [8]): 7.48; Emax (Cannabinoid receptor 2 [21]): 169%; Activity (HT-29): 0%
CCS(=O)(=O)Nc1ccc2c(c1)nc(C(C)(C)C)n2CC1CCC(F)(F)CC1,,,,,pKi (Cannabinoid receptor 1 [22]): 7.93; pKi (Cannabinoid receptor 2 [23]): 9.06
CCCCCn1c(=O)sc2cc(NC(=O)C34CC5CC(CC(C5)C3)C4)ccc21,> 60%,< 6.00,,,
CCCCCn1c(=O)sc2cc(C(=O)C3C(C)(C)C3(C)C)ccc21,> 60%,< 6.00,,,
CCCCCn1c(=O)sc2cc(C(=O)NC34CC5CC(CC(C5)C3)C4)ccc21,> 60%,< 6.00,,,
